Source: ChEMBL document CHEMBL1275300, “Synthesis and antituberculosis activity of some new pyridazine derivatives. Part II” (Eur J Med Chem, 2010)
Converted amounts (≈) assume the structure as drawn.

System: Mycobacterium tuberculosis
Assay: Antimicrobial activity against Mycobacterium tuberculosis H37Rv ATCC 27294 by microplate alamar blue assay
Type: functional, organism-based
Summary of the method: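 M. tuberculosis H37Rv (ATCC 27294) grown in BACTEC 12B medium and tested by microplate Alamar Blue assay. Compounds were dissolved in DMSO, diluted with distilled water, and tested as ten 2-fold dilutions. Read-out was fluorescence. IC90 is the concentration giving 90% fluorescence reduction versus controls; IC50 is defined the same way at 50%.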

| SMILES | IC50 | IC90 |
| --- | --- | --- |
| C#CCn1nc(-c2ccc(C)cc2)ccc1=O | 63.7 µg/mL (≈ 284 µM) | 89.2 µg/mL (≈ 398 µM) |
| CCOC(=O)C(C)n1nc(-c2ccc(Br)cc2)ccc1=O (stereo unspecified) | 26.8 µg/mL (≈ 76.5 µM) | 47.5 µg/mL (≈ 135 µM) |
| CCOC(=O)C(C)n1nc(-c2ccc(C)cc2)ccc1=O (stereo unspecified) | 64.9 µg/mL (≈ 227 µM) | 84 µg/mL (≈ 293 µM) |
| CCOC(=O)Cn1nc(-c2ccc(C)cc2)ccc1=O | > 100 µg/mL | > 100 µg/mL |
| CCOC(=O)Cn1nc(-c2ccc(Br)cc2)ccc1=O | > 100 µg/mL | > 100 µg/mL |
| COC(=O)Cn1nc(-c2ccc(Cl)cc2)ccc1=O | 94.2 µg/mL (≈ 338 µM) | > 100 µg/mL |
| NC(=O)Cn1nc(-c2ccc(Cl)cc2)ccc1=O | > 100 µg/mL | > 100 µg/mL |
| C=CCn1nc(-c2ccc(Br)cc2)ccc1=O | 37.8 µg/mL (≈ 130 µM) | 46.8 µg/mL (≈ 161 µM) |
| COC(=O)Cn1nc(-c2ccc(Br)cc2)ccc1=O | 73.2 µg/mL (≈ 227 µM) | > 100 µg/mL |
| CCOC(=O)Cn1nc(-c2ccc(Cl)cc2)ccc1=O | > 100 µg/mL | > 100 µg/mL |
| C#CCn1nc(-c2ccc(Cl)cc2)ccc1=O | 34.7 µg/mL (≈ 142 µM) | > 100 µg/mL |
| C=CCn1nc(-c2ccc(C)cc2)ccc1=O | 60.7 µg/mL (≈ 268 µM) | 76.5 µg/mL (≈ 338 µM) |
| C#CCn1nc(-c2ccc(Br)cc2)ccc1=O | 97.8 µg/mL (≈ 338 µM) | > 100 µg/mL |
| C=CCn1nc(-c2ccc(Cl)cc2)ccc1=O | 36.6 µg/mL (≈ 148 µM) | 61.6 µg/mL (≈ 250 µM) |
| Cc1ccc(-c2ccc(=O)n(CC(N)=O)n2)cc1 | > 100 µg/mL | > 100 µg/mL |
| NC(=O)Cn1nc(-c2ccc(Br)cc2)ccc1=O | > 100 µg/mL | > 100 µg/mL |
| CCOC(=O)C(C)n1nc(-c2ccc(Cl)cc2)ccc1=O (stereo unspecified) | 28.6 µg/mL (≈ 93.2 µM) | 46 µg/mL (≈ 150 µM) |
| COC(=O)Cn1nc(-c2ccc(C)cc2)ccc1=O | > 100 µg/mL | > 100 µg/mL |
